From ChEMBL document CHEMBL4130487, “A pentanoic acid derivative targeting matrix metalloproteinase-2 (MMP-2) induces apoptosis in a chronic myeloid leukemia cell line” (Eur J Med Chem, 2017)

Columns and labels:
Neutrophil collagenase = Neutrophil collagenase (Homo sapiens, UniProt P22894); test: Inhibition of recombinant human MMP8 (Phe99 to Gln269 residues) expressed in Escherichia coli using Ac-Pro-Leu-Gly-S-Leu-Leu-Gly-OEt as substrate after 1 hr measured at 1 min time interval for 30 mins by microplate photometric method
Summary of the method: (§1)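 Commercial MMP kits; compound preincubated with enzyme before chromogenic substrate was added. Reactions at 37 °C for 1 h, with at least six inhibitor concentrations in triplicate. Absorbance at 410 nm read every 1 min for 30 min. NNGH used as reference inhibitor. IC50 taken from semi-logarithmic dose-response plots.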

Interstitial collagenase = target: T1, Interstitial collagenase (Homo sapiens, UniProt P03956); test: Inhibition of recombinant human MMP1 (Phe100 to Gln268 residues) using Ac-Pro-Leu-Gly-S-Leu-Leu-Gly-OEt as substrate after 1 hr measured at 1 min time interval for 30 mins by microplate photometric method; summary of the method: as §1
T1 sequence (P03956 whole entry): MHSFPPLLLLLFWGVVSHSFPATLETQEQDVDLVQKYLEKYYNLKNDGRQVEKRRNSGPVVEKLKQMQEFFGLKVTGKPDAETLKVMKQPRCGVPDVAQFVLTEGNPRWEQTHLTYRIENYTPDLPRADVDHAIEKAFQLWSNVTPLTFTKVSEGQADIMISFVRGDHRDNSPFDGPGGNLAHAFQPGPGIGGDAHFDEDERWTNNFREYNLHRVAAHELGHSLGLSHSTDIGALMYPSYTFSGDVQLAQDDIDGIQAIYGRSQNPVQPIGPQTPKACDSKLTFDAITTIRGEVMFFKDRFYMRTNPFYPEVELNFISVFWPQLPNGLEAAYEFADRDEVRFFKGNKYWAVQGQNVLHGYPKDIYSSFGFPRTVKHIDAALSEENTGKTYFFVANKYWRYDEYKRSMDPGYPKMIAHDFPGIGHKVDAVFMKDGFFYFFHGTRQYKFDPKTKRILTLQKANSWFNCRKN

[1] = target: Matrix metalloproteinase-9 (Homo sapiens, UniProt P14780); test: Inhibition of recombinant human MMP9 (Phe107 to Pro449 residues) expressed in Escherichia coli using Ac-Pro-Leu-Gly-S-Leu-Leu-Gly-OEt as substrate after 1 hr measured at 1 min time interval for 30 mins by microplate photometric method; summary of the method: as §1
PBMC = test: Cytotoxicity against human PBMC assessed as reduction in cell viability after 48 hrs by MTT assay; type: cell-based
Summary of the method: (§2)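 A549, MDA-MB-231, K562, U937 and PBMC (PBMC from healthy donors) seeded at 1×10^3 cells/well and left 24 h, then exposed to compounds for 48 h at 37 °C, 5% CO2. Adherent lines were grown in DMEM, the others in RPMI-1640 with 10% heat-inactivated FBS. MTT read-out; viability expressed as % of untreated control. IC50 taken as the concentration giving 50% viability loss.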

A549 = test: Cytotoxicity against human A549 cells assessed as reduction in cell viability after 48 hrs by MTT assay; type: functional, cell-based; settings: A549, 48 h; summary of the method: as §2
[2] = target: 72 kDa type IV collagenase (Homo sapiens, UniProt P08253); test: Inhibition of recombinant human MMP2 (Tyr110 to Asp452 residues) using Ac-Pro-Leu-Gly-S-Leu-Leu-Gly-OEt as substrate after 1 hr measured at 1 min time interval for 30 mins by microplate photometric method; summary of the method: as §1
MDA-MB-231 = test: Cytotoxicity against human MDA-MB-231 cells assessed as reduction in cell viability after 48 hrs by MTT assay; type: functional, cell-based; settings: MDA-MB-231, 48 h; summary of the method: as §2
[3] = target: Matrix metalloproteinase-14 (Homo sapiens, UniProt P50281); test: Inhibition of recombinant human MMP14 (Tyr112 to Arg298 residues) expressed in Escherichia coli using Ac-Pro-Leu-Gly-S-Leu-Leu-Gly-OEt as substrate after 1 hr measured at 1 min time interval for 30 mins by microplate photometric method; summary of the method: as §1
U-937 = test: Cytotoxicity against human U937 cells assessed as reduction in cell viability after 48 hrs by MTT assay; type: functional, cell-based; settings: U-937, 48 h; summary of the method: as §2
[4] = target: Macrophage metalloelastase (Homo sapiens, UniProt P39900); test: Inhibition of recombinant human MMP12 (Phe99 to Leu271 residues) expressed in Escherichia coli using Ac-Pro-Leu-Gly-S-Leu-Leu-Gly-OEt as substrate after 1 hr measured at 1 min time interval for 30 mins by microplate photometric method; summary of the method: as §1
[5] = target: MMP-2/MMP-9 (Homo sapiens) (UniProt P08253+P14780); test: Selectivity ratio of IC50 for recombinant human MMP9 (Phe107 to Pro449 residues) expressed in Escherichia coli to IC50 for recombinant human MMP2 (Tyr110 to Asp452 residues)
K562 = test: Cytotoxicity against human K562 cells assessed as reduction in cell viability after 48 hrs by MTT assay; type: functional, cell-based; settings: K562, 48 h; summary of the method: as §2

Chain of Neutrophil collagenase (P22894 whole entry): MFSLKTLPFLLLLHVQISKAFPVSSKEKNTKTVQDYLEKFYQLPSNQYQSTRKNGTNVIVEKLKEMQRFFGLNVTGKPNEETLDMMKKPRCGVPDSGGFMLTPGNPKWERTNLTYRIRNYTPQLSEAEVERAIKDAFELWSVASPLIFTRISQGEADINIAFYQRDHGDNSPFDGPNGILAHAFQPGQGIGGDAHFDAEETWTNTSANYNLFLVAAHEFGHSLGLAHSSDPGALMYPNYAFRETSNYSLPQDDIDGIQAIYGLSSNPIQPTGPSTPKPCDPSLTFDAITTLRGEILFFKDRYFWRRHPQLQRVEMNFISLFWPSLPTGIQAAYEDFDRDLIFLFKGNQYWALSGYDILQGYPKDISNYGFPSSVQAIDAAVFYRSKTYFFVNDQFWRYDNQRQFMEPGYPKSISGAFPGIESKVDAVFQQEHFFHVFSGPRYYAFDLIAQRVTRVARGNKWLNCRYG
Chain of 72 kDa type IV collagenase (P08253 whole entry): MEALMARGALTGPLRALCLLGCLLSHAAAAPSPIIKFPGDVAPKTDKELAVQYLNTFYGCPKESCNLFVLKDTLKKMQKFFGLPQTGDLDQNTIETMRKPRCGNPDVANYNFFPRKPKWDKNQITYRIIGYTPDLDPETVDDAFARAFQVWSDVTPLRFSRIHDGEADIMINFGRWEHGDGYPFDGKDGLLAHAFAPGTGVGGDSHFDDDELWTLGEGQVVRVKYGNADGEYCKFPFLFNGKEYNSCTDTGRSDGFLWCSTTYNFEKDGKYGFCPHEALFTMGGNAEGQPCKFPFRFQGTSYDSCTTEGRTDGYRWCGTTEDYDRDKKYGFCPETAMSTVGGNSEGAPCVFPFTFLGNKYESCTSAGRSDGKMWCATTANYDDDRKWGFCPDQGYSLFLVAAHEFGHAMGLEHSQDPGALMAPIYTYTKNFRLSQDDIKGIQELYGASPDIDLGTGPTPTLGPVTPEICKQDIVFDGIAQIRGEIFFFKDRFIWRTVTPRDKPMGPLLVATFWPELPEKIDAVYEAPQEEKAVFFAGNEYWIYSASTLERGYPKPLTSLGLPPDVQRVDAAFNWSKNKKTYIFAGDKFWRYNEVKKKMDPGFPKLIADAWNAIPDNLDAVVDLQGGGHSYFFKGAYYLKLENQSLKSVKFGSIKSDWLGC
Chain of Macrophage metalloelastase (P39900 whole entry): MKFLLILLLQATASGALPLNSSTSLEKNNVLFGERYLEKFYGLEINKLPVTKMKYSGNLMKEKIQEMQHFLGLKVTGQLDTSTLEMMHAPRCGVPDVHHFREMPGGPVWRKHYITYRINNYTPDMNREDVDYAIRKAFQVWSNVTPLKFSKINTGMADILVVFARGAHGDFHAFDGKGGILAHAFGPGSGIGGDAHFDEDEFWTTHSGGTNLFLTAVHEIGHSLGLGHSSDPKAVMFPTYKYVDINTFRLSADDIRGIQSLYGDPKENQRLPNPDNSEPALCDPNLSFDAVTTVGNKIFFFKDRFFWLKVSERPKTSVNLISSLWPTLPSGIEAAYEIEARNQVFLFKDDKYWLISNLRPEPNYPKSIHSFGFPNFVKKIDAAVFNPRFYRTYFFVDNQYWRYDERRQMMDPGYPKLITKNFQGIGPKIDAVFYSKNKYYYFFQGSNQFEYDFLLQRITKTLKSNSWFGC
Chain of Matrix metalloproteinase-9 (P14780 whole entry): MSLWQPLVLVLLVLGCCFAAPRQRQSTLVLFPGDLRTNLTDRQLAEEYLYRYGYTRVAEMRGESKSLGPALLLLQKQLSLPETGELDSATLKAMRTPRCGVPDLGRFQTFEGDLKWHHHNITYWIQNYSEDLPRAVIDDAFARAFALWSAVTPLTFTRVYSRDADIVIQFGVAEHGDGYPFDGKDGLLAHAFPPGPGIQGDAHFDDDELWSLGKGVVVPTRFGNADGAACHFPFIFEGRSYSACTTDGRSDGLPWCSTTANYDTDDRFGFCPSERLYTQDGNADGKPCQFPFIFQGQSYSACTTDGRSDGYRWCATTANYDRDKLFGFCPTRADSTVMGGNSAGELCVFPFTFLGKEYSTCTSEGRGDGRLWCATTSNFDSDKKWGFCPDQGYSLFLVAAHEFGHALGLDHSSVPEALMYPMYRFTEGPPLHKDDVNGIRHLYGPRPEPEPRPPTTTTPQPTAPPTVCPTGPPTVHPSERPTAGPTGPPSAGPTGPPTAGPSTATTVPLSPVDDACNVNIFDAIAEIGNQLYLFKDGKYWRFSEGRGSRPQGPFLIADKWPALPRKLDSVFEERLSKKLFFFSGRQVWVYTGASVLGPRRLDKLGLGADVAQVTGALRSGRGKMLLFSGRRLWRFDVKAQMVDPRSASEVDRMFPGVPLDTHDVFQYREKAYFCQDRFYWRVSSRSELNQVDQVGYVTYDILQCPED

SMILES | IC50 (Neutrophil collagenase) [µM] | IC50 (Interstitial collagenase) [µM] | IC50 [1] [µM] | IC50 (PBMC) [µM] | IC50 (A549) [µM] | IC50 [2] [µM] | IC50 (MDA-MB-231) [µM] | IC50 [3] [µM] | IC50 (U-937) [µM] | IC50 [4] [µM] | Ratio IC50 [5] | IC50 (K562) [µM]
NC(=O)CC[C@H](NS(=O)(=O)c1ccc([N+](=O)[O-])cc1)C(=O)O | 199 | > 500 | 7 | > 1000 | > 500 | 1.65 | > 500 | 76.3 | > 500 | 100 | 4.24 | > 500
CCNC(=O)CC[C@H](NS(=O)(=O)c1ccc([N+](=O)[O-])cc1)C(=O)O | 298 | > 500 | 4.8 | > 1000 | 221 | 5.34 | > 500 | 87.1 | 89.4 | 109 | – | > 500
CCCCNC(=O)CC[C@H](NS(=O)(=O)c1ccc([N+](=O)[O-])cc1)C(=O)O | 346 | > 500 | 6.36 | > 1000 | 276 | 4.07 | > 500 | 111 | 94 | 198 | – | 19.7
CC(C)CNC(=O)CC[C@H](NS(=O)(=O)c1ccc([N+](=O)[O-])cc1)C(=O)O | 483 | > 500 | 5.14 | > 1000 | > 500 | 8.52 | > 500 | 309 | 93.8 | > 500 | – | 42.5
CNC(=O)CC[C@H](NS(=O)(=O)c1ccc([N+](=O)[O-])cc1)C(=O)O | 401 | > 500 | 7.5 | > 1000 | > 500 | 2.85 | > 500 | > 500 | > 500 | > 500 | 2.63 | > 500
O=C(CC[C@H](NS(=O)(=O)c1ccc([N+](=O)[O-])cc1)C(=O)O)NCc1ccccc1 | 173 | > 500 | 6.37 | > 1000 | 343 | 0.21 | 175 | 109 | 102 | 95.2 | > 25 | 23.4
CC(C)NC(=O)CC[C@H](NS(=O)(=O)c1ccc([N+](=O)[O-])cc1)C(=O)O | > 500 | > 500 | 5.97 | > 1000 | > 500 | 2.12 | > 500 | 301 | 95.1 | 493 | 2.82 | 19.8
